High-throughput results deposited in PubChem by Sanford-Burnham Center for Chemical Genomics.
mIAP inh – mouse IAP inhibition | purified mouse IAP, CDP-Star luminescence, 30 min | inhibition, % at 10 µM | 330,000 tested, 0.2% active | AID 2806;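 active = inhibition of at least 40% at 10 µM in the primary screen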;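 also: plate controls were DMSO with enzyme for no effect and no enzyme wells for full effect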
hIAP activ – human IAP activation; P09923; purified human IAP, CDP-Star luminescence, 30 min; active compounds read high; 1 = vehicle-only enzyme, 0 = enzyme-free background; activation factor at 10 µM; 330,000 tested, 0.16% active; AID 2524;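 active = activation factor of the enzyme at least 2-fold when tested at 20 µM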
Target sequence (P09923 whole entry, looked up): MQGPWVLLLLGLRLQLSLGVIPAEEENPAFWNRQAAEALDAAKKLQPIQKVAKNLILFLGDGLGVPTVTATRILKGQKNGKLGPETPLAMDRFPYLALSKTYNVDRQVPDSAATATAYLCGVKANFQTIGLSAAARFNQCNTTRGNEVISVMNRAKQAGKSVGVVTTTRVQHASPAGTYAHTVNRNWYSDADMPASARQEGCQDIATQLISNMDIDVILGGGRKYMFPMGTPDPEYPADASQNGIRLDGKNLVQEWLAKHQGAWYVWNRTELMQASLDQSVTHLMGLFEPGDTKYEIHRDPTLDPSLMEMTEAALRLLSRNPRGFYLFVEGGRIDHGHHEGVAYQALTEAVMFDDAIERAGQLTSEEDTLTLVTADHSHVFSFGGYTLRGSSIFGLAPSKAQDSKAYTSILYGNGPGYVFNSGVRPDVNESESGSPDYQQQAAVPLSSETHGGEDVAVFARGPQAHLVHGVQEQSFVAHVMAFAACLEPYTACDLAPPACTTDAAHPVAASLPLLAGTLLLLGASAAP
bIAP activator – intestinal alkaline phosphatase (bovine) activation; activation factor at 20 µM; purified bovine IAP, CDP-star luminescence, 30 min; active compounds read high; fold of DMSO-control signal, blank-subtracted; AID 1016; 200,000 tested, 0.17% active;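 active = activation factor of 2 or more at 20 µM, a signal rise over negative controls twice the positive control's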
hIAP block – blocks human intestinal alkaline phosphatase. purified IAP, CDP-Star luminescence, 30 min. 330,000 tested, 0.12% active. inhibition, % at 10 µM;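 active = inhibition reaching a set limit with compound at 10 µM in the primary screen, cut at about 35% in these data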;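 also: plate controls were DMSO wells with enzyme for no effect and no-enzyme buffer wells for full effect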
bIAP inh – intestinal alkaline phosphatase (bovine) inhibition; inhibition, % at 20 µM; purified bovine IAP, CDP-star luminescence, 30 min; 190,000 tested, under 10 active;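 active = over 50% inhibition of intestinal alkaline phosphatase at 20 µM in the single-dose screen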
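Assay system – bovine IAP enzyme · Quantity – bovine IAP at 1/65,000,000 final dilution · Detection – CDP-star luminescence signal · Times – 30 min reaction at room temperature · Also added – CDP-star substrate at 30 µM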
mIAP activ – increases mouse intestinal alkaline phosphatase activity; muIAP, CDP-Star luminescence, 30 min; active compounds read high; 1 = vehicle-only enzyme signal, 0 = enzyme-free wells; activation factor at 10 µM; 330,000 tested, 0.24% active; AID 2805;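 active = activation factor of at least 2 at 20 µM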
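Assay system: mouse IAP enzyme / Compound: DMSO-dissolved test compounds / Timing: 30 min, room temperature / Measured by: luminescence from enzymatic CDP-Star hydrolysis / Control set: DMSO-only wells, enzyme-free buffer wells as negative control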
Numbers without * were called inactive; i = inactive; · = not tested or not shown. In the library only some 0.72% were active in any assay of this set; here they are far more common.

SMILES	mIAP inh	hIAP activ	bIAP activator	hIAP block	bIAP inh	mIAP activ
O=C(CC1Nc2cccc3cccc(c23)NC1=O)Nc1ccccc1 (stereo not drawn)	36.6	1.09	1.1	-9.3	-7.5	0.634
CN(C(=O)CSc1nnnn1-c1ccc(O)cc1)C1CCCCC1	4.1	0.893	·	10.7	·	0.959
CC(=O)OC(C(=O)NCCN1CCOCC1)c1c(F)cccc1F (stereo not drawn)	0.1	0.9	0.9	10.0	5.2	0.999
S=C(NCCNCc1ccccc1)NC1CCCCC1	-109.3	1.1	0.9	-10.0	5.3	2.09*
Cc1nnc(NC(=O)c2ccc(S(=O)(=O)N3CCOCC3)cc2)s1	-9.1	1.03	·	-3.2	·	1.09
Nc1nnc(SCc2nnc(-c3ccccc3)o2)s1	-2.5	1.1	1.1	-9.6	-8.2	1.02
Cc1ccc(C)c(NC(=O)CCC(=O)NNC(=S)Nc2ccccc2)c1	20.9	1.8	1.5	-80.5	-46.7	0.791
CCCC(=O)Nc1ccc(C(=O)N/N=C/c2ccc([N+](=O)[O-])o2)cc1	40.0*	1.28	1.4	-28.5	-38.5	0.6
Cc1ccc(C(C)NC(=S)NC2CCCCC2)cc1C (stereo not drawn)	-62.0	0.956	·	4.4	·	1.62
COc1cccc(C(=O)NC2CC3CCCC(C2)N3CC(=O)Nc2ccccc2C(F)(F)F)c1 (stereo not drawn)	-4.7	0.954	·	4.6	·	1.05
O=C(NCCCc1ccccc1)Nc1cccc(Cl)c1	-317.9	1.05	1	-5.5	-1.5	4.18*
Cc1ccc(NC(=O)C(c2ccccc2)N2CCN(CC(=O)N3CCOCC3)CC2)cc1Cl (stereo not drawn)	-14.7	1.01	·	-0.7	·	1.15
c1ccc(Cn2nnnc2CN2CCN(Cc3ccc4c(c3)OCO4)CC2)cc1	-2.0	1.02	1	-1.9	1.9	1.02
Cc1ccccc1NS(=O)(=O)c1ccc(C(=O)NCCCN2CCCC2=O)cc1	6.9	0.979	·	2.1	·	0.931
Cc1ccc(S(=O)(=O)N(C)C)cc1NC(=S)NC(C)CCCC(C)C (stereo not drawn)	-289.9	1.35	1.4	-35.4	-44.3	3.9*
COc1ccccc1-c1cc(C(=O)N2CCN(S(=O)(=O)c3ccc(C)cc3)CC2)[nH]n1	-127.9	1.2	·	-19.7	·	2.28*
Cc1ccc(NC(=S)NCC2CCN(C(C)c3ccccc3)C2)cc1C (stereo not drawn)	-37.6	1.17	1.2	-17.4	-17.0	1.38
COc1ccc(NC(=O)Nc2ccc3c(c2)C(=O)N([C@H](C)CO)C[C@H](C)[C@@H](CN(C)S(=O)(=O)c2ccccc2)O3)cc1	-231.1	0.916	·	8.4	·	3.31*
FC(F)(F)c1cccc(NC(=S)NC2CCCC2)c1	-161.0	1.07	1	-7.0	0.7	2.61*
CC(C)N=c1cc2n(-c3ccc(Cl)cc3)c3ccccc3nc-2cc1Nc1ccc(Cl)cc1	34.6	0.612	·	38.8*	·	0.654
Cc1ccc2nc(Cc3ccc(N)cc3)[nH]c2c1	-15.8	1.13	1.1	-12.9	-10.7	1.16
C[C@H](CO)N1C[C@H](C)[C@@H](CN(C)S(C)(=O)=O)Oc2ccc(NC(=O)Nc3ccc(C(F)(F)F)cc3)cc2C1=O	-126.0	1.04	·	-3.8	·	2.26*
N#Cc1ccc(OCC(O)CN2CCN(c3ncc(C(F)(F)F)cc3Cl)CC2)cc1 (stereo not drawn)	3.8	1.1	·	-10.4	·	0.962
CCN(Cc1ccncc1)C(=O)c1ccccc1NS(=O)(=O)c1ccc(Br)cc1	-7.9	1.1	·	-10.4	·	1.08
COc1cc(/C=C2\SC(=S)N(NC(=O)c3cccc(O)c3)C2=O)ccc1O	28.6	0.739	·	26.1	·	0.714
SMILES	mIAP inh	hIAP activ	bIAP activator	hIAP block	bIAP inh	mIAP activ
CCCNC(=O)c1ccc2c(c1)C1C3CCC(C3)C1C(c1ccccc1)N2 (stereo not drawn)	-46.9	0.988	2*	1.2	-96.2	1.47
S=C(Nc1ccc(N2CCOCC2)cc1)Nc1ccc2nc(-c3ccco3)c(-c3ccco3)nc2c1	44.7*	0.881	0.8	11.9	22.8	0.553
COc1cccc(CNC(=O)CCC2CCCN(C(=O)c3cc(C4CC4)[nH]n3)C2)c1 (stereo not drawn)	-9.5	1.32	2.2*	-31.9	-123.4	1.09
C=CCNC(=S)NNC(=O)c1ccco1	9.9	1.37	1.3	-37.2	-25.6	0.901
O=C(Nc1ccccc1C(=O)NC(Cc1ccccc1)C(=O)NC1CCCCCC1)c1ccccc1 (stereo not drawn)	-129.4	0.943	1.1	5.7	-5.7	2.29*
CC(C)(C)NC(=O)NC(=O)CN1CCN(c2cccc(Cl)c2)CC1	2.2	1.07	·	-7.0	·	0.978
CC(C)N1CC(O)=C(c2nc3ccccc3[nH]2)C1=N	-15.1	1.01	2.2*	-1.2	-122.3	1.15
O=C(Nc1cccc2ccccc12)c1cn(-c2ccccc2)nc1-c1cccs1	-118.4	1.02	1.1	-2.4	-11.6	2.18*
CCOc1ccc(Oc2ccc(C(F)(F)F)cc2NC(=O)C2=COCCO2)cc1	2.8	0.917	·	8.3	·	0.972
CC(=O)c1c(C)[nH]c(C(=O)C(C)Sc2nnc(NC3CC3)s2)c1C (stereo not drawn)	-0.9	0.855	·	14.5	·	1.01
O=C(Nc1nc(-c2ccc(Cl)cc2)cs1)NC1CCCCC1	-268.6	0.932	1	6.8	3.9	3.69*
O=C(CCCN1C(=O)/C(=C\c2cccs2)SC1=S)Nc1cccc(C(=O)O)c1	2.7	0.922	1	7.8	-0.5	0.973
COc1ccc(NC(=O)C2CC(c3ccccc3Cl)=NO2)cc1 (stereo not drawn)	-2.1	0.655	·	34.5	·	1.02
CCCc1cc(C(=O)Nc2nccs2)cs1	66.5*	1.04	0.9	-4.0	11.8	0.335
CCCCCCc1ccc(N2C[C@H](CCCCC)[C@@H](CC(=O)NCc3ccc(OC)cc3)C2=O)cc1	-125.5	0.947	·	5.3	·	2.25*
O=C(CNc1cccc2ccccc12)N/N=C/c1ccc(C(=O)O)cc1	19.6	0.898	0.9	10.2	13.0	0.804
S=C(NCc1ccc2c(c1)OCO2)Nc1ccc(-c2nc3ccccc3[nH]2)cc1	-131.3	1.2	0.9	-20.0	7.0	2.31*
CCC(C)(C)NC(=O)C(c1cccs1)N(C(=O)c1ccn[nH]1)c1ccccc1 (stereo not drawn)	-1.2	0.951	2.3*	4.9	-132.9	1.01
Cc1cccc(NC(=S)NCC(c2ccccc2)N(C)C)c1 (stereo not drawn)	-8.7	1.03	0.8	-3.3	16.8	1.09
CC(C)(C)NC(=O)C(c1ccc(F)cc1)N(CCc1ccccc1)C(=O)c1ccn[nH]1 (stereo not drawn)	-6.1	1.85	2*	-85.3	-100.5	1.06
O=C(N/N=C/c1c(F)cccc1Cl)C(=O)N1CCCCCC1	4.8	0.879	·	12.1	·	0.952
COc1ccc(Cl)cc1NC(=O)C(C)N1CCN(C/C=C/c2ccccc2)CC1 (stereo not drawn)	-12.4	0.821	3.3*	17.9	-234.1	1.12
